Laboratory results as given in ChEMBL document CHEMBL1932985, “Identification of biaryl sulfone derivatives as antagonists of the histamine H₃ receptor: discovery of (R)-1-(2-(4'-(3-methoxypropylsulfonyl)biphenyl-4-yl)ethyl)-2-methylpyrrolidine (APD916)” (Bioorg Med Chem Lett, 2012).

Assays:
Histamine H3 receptor [1] = biological target: Histamine H3 receptor (Rattus norvegicus, UniProt Q9QYN8); assay: Displacement of N-[3H]-methylhistamine from histamine H3 receptor in rat cortex membranes; type: cell membranes, Membrane
Histamine H3 receptor (Rattus norvegicus, UniProt Q9QYN8), sequence (Q9QYN8 whole entry): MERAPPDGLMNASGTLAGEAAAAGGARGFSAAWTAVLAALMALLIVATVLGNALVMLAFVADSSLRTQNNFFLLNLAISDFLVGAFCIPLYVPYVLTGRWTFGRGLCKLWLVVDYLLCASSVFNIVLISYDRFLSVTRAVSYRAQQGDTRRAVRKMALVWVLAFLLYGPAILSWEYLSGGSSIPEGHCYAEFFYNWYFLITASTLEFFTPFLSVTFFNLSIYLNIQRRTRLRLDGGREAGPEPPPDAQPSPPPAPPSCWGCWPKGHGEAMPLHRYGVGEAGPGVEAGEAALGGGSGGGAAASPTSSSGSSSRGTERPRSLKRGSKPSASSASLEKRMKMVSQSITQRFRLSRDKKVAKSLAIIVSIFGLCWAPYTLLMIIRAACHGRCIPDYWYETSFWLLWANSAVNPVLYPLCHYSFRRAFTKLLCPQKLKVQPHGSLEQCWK

hERG (KCNH2) = hERG (KCNH2) (Homo sapiens, UniProt Q12809); assay: Inhibition of human ERG at 3 uM by patch-clamp assay
hERG (KCNH2), sequence (Q12809 whole entry): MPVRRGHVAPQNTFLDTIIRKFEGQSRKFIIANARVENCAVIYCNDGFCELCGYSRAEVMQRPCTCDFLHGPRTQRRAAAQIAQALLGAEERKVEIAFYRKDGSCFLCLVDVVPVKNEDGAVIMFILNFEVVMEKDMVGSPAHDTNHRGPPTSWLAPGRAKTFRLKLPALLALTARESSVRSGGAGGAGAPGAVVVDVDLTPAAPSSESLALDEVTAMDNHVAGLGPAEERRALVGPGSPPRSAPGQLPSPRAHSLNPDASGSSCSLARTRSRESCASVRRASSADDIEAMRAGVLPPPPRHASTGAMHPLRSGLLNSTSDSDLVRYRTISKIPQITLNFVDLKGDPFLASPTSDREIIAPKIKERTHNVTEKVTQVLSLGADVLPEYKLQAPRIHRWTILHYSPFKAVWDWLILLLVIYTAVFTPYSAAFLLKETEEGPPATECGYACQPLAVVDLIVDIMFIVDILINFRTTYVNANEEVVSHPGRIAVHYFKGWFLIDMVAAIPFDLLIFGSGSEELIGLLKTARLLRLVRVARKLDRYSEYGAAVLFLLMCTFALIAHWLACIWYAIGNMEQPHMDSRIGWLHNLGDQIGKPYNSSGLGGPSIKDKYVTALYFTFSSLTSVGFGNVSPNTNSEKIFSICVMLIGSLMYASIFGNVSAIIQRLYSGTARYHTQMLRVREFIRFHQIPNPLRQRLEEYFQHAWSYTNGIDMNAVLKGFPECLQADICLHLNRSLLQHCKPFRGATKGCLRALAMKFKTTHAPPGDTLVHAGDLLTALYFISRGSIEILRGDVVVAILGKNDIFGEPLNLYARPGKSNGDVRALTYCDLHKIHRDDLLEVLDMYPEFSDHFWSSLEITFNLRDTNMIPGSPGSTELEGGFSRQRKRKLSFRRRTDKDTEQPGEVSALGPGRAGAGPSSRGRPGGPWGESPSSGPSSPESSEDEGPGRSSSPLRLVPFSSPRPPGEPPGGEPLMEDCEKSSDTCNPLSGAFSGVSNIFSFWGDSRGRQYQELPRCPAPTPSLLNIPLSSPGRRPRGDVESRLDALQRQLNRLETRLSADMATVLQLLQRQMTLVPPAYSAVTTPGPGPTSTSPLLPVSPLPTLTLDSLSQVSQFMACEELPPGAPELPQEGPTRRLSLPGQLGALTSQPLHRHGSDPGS

[2] = biological target: Voltage-gated inwardly rectifying potassium channel KCNH2 (Homo sapiens, UniProt Q12809); assay: Inhibition of human ERG by patch-clamp assay
Voltage-gated inwardly rectifying potassium channel KCNH2, sequence (Q12809 whole entry): as above

Rattus norvegicus [3] = assay: Inhibition of RAMH-induced dipsogenia in po dosed Sprague-Dawley rat administered 30 mins prior to RAMH challenge measured up to 20 mins; type: functional; conditions: read-out: MED
In short: (§1)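 Rats given compound orally 0.5 h (or, for duration of action, at selected times up to 6 h) before RAMH 10 mg/kg SC; water consumed over 20 min measured. Screening doses 1 or 0.3 mg/kg PO, also 0.1 mg/kg; duration study at 0.6 mg/kg PO. MED = minimum dose fully inhibiting drinking; means ± SEM.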

[4] = Tmax in Sprague-Dawley rat at 3 mg/kg, po and iv by LC-MS/MS analysis; type: ADME, organism-based; parameters: dose 3 mg/kg, route oral; conditions: in vivo
In short: (§2)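 Rats were given the compound both IV and PO in a routine PK study. Tmax came from the PO arm and Vss from the IV arm.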

[5] = Cmax in Sprague-Dawley rat plasma at 3 mg/kg, po and iv by LC-MS/MS analysis; type: ADME, organism-based; parameters: dose 3 mg/kg, route oral
In short: (§3)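 Rat PK after IV and PO dosing; plasma Cmax, Tmax, IV half-life and Vss determined; oral bioavailability from AUCpo/AUCiv. Metabolite exposure determined after a 3 mg/kg PO parent dose.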

[6] = Half life in Sprague-Dawley rat at 3 mg/kg, iv by LC-MS/MS analysis; type: ADME, organism-based; parameters: dose 3 mg/kg, route intravenous; conditions: in vivo; in short: as §3
Rattus norvegicus [7] = assay: Volume of distribution at steady state in Sprague-Dawley rat at 3 mg/kg, po and iv by LC-MS/MS analysis; type: ADME, organism-based; parameters: dose 3 mg/kg, route oral; conditions: in vivo; in short: as §2
[8] = Oral bioavailability in Sprague-Dawley rat at 3 mg/kg by LC-MS/MS analysis; type: ADME, organism-based; conditions: in vivo; in short: as §3
[9] = Ratio of drug level in brain to plasma in Sprague-Dawley rat at 3 mg/kg, po and iv after 0.75 to 3 hrs by LC-MS/MS analysis; type: ADME, organism-based; parameters: dose 3 mg/kg, route oral; conditions: read-out: BPR
In short: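 Brain (µg/mg) and plasma (µg/mL) levels were measured after oral dosing, with three rats per time point. The b/p ratio was the mean of the nine individual ratios.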

[10] = Plasma protein binding in rat; type: ADME, cell-free; conditions: read-out: PPB (converted)
[11] = Plasma protein binding in human; type: ADME, cell-free; conditions: read-out: PPB (converted)
[12] = Drug uptake in Sprague-Dawley rat brain at 0.3 mg/kg, po after 1 hr; type: ADME, organism-based; parameters: dose 0.3 mg/kg, route oral
In short: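 Whole-brain concentration measured 1 h after a 0.3 mg/kg oral dose in rat, the time coinciding with the drinking measurement; expressed […].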

Rattus norvegicus [13] = assay: Inhibition of RAMH-induced dipsogenia in Sprague-Dawley rat at 0.6 mg/kg, po administered 6 hrs prior to RAMH challenge measured up to 20 mins; type: functional; in short: as §1
[14] = Tmax in mouse at 3 mg/kg, po by LC-MS/MS analysis; type: ADME, organism-based; parameters: dose 3 mg/kg, route oral; conditions: in vivo
[15] = Tmax in monkey at 3 mg/kg, po by LC-MS/MS analysis; type: ADME, organism-based, Macaca mulatta; parameters: dose 3 mg/kg, route oral; conditions: rhesus monkey, in vivo
[16] = Tmax in dog at 3 mg/kg, po by LC-MS/MS analysis; type: ADME, organism-based, Canis lupus familiaris; parameters: dose 3 mg/kg, route oral; conditions: in vivo
[17] = Cmax in mouse at 3 mg/kg, po by LC-MS/MS analysis; type: ADME, organism-based; parameters: dose 3 mg/kg, route oral; conditions: in vivo
[18] = Cmax in monkey at 3 mg/kg, po by LC-MS/MS analysis; type: ADME, organism-based, Macaca mulatta; parameters: dose 3 mg/kg, route oral; conditions: rhesus monkey, in vivo
[19] = Cmax in dog at 3 mg/kg, po by LC-MS/MS analysis; type: ADME, organism-based, Canis lupus familiaris; parameters: dose 3 mg/kg, route oral; conditions: in vivo
[20] = Half life in mouse at 3 mg/kg, po by LC-MS/MS analysis; type: ADME, organism-based; parameters: dose 3 mg/kg, route oral; conditions: in vivo
[21] = Half life in Sprague-Dawley rat at 3 mg/kg, po by LC-MS/MS analysis; type: ADME, organism-based; parameters: dose 3 mg/kg, route oral; conditions: in vivo
[22] = Half life in monkey at 3 mg/kg, po by LC-MS/MS analysis; type: ADME, organism-based, Macaca mulatta; parameters: dose 3 mg/kg, route oral; conditions: rhesus monkey, in vivo
[23] = Half life in dog at 3 mg/kg, po by LC-MS/MS analysis; type: ADME, organism-based, Canis lupus familiaris; parameters: dose 3 mg/kg, route oral; conditions: in vivo
[24] = Oral bioavailability in monkey at 3 mg/kg by LC-MS/MS analysis; type: ADME, organism-based, Macaca mulatta; conditions: rhesus monkey, in vivo
[25] = Oral bioavailability in dog at 3 mg/kg by LC-MS/MS analysis; type: ADME, organism-based, Canis lupus familiaris; conditions: in vivo
[26] = Clearance in mouse at 3 mg/kg, po by LC-MS/MS analysis; type: ADME, organism-based; parameters: dose 3 mg/kg, route oral; conditions: in vivo
[27] = Clearance in Sprague-Dawley rat at 3 mg/kg, po by LC-MS/MS analysis; type: ADME, organism-based; parameters: dose 3 mg/kg, route oral; conditions: in vivo
[28] = Clearance in monkey at 3 mg/kg, po by LC-MS/MS analysis; type: ADME, organism-based, Macaca mulatta; parameters: dose 3 mg/kg, route oral; conditions: rhesus monkey, in vivo
[29] = Clearance in dog at 3 mg/kg, po by LC-MS/MS analysis; type: ADME, organism-based, Canis lupus familiaris; parameters: dose 3 mg/kg, route oral; conditions: in vivo
Mus musculus [30] = assay: Hepatic blood flow in mouse at 3 mg/kg, po by LC-MS/MS analysis; type: ADME, organism-based, Liver; parameters: dose 3 mg/kg, route oral; conditions: in vivo
Rattus norvegicus [31] = assay: Hepatic blood flow in Sprague-Dawley rat at 3 mg/kg, po by LC-MS/MS analysis; type: ADME, organism-based, Liver; parameters: dose 3 mg/kg, route oral; conditions: in vivo
Rhesus monkey [32] = assay: Hepatic blood flow in monkey at 3 mg/kg, po by LC-MS/MS analysis; type: ADME, organism-based, Macaca mulatta, Liver; parameters: dose 3 mg/kg, route oral; conditions: in vivo
Canis familiaris [33] = assay: Hepatic blood flow in dog at 3 mg/kg, po by LC-MS/MS analysis; type: ADME, organism-based, Canis lupus familiaris, Liver; parameters: dose 3 mg/kg, route oral; conditions: in vivo
Mus musculus [34] = assay: Volume of distribution at steady state in mouse at 3 mg/kg, po by LC-MS/MS analysis; type: ADME, organism-based; parameters: dose 3 mg/kg, route oral; conditions: in vivo
Rattus norvegicus [35] = assay: Volume of distribution at steady state in Sprague-Dawley rat at 3 mg/kg, po by LC-MS/MS analysis; type: ADME, organism-based; parameters: dose 3 mg/kg, route oral; conditions: in vivo
Rhesus monkey [36] = assay: Volume of distribution at steady state in monkey at 3 mg/kg, po by LC-MS/MS analysis; type: ADME, organism-based, Macaca mulatta; parameters: dose 3 mg/kg, route oral; conditions: in vivo
Canis familiaris [37] = assay: Volume of distribution at steady state in dog at 3 mg/kg, po by LC-MS/MS analysis; type: ADME, organism-based, Canis lupus familiaris; parameters: dose 3 mg/kg, route oral; conditions: in vivo
Histamine H3 receptor [38] = biological target: T1, Histamine H3 receptor (Homo sapiens, UniProt Q9Y5N1); assay: Binding affinity to human cloned histamine H3 receptor
T1 sequence (Q9Y5N1 whole entry): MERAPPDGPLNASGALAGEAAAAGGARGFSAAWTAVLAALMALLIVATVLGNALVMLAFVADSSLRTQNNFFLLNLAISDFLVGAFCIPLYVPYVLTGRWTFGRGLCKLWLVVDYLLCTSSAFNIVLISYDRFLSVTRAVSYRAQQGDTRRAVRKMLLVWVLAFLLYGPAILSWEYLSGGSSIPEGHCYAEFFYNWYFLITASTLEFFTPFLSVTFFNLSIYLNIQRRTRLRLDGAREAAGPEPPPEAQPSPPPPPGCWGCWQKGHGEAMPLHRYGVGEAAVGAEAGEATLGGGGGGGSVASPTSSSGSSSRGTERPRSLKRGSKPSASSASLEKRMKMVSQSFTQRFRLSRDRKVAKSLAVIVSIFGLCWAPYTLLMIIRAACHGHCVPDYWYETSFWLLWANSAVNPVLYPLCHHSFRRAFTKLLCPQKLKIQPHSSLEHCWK

Histamine H3 receptor [39] = biological target: T1, Histamine H3 receptor; assay: Inverse agonist activity at human cloned histamine H3 receptor by [35S]GTPgammaS binding assay; type: functional
Cytochrome P450 3A4 = Cytochrome P450 3A4 (Homo sapiens, UniProt P08684); assay: Inhibition of CYP3A4; type: ADME
Cytochrome P450 3A4, sequence (P08684 whole entry, canonical isoform): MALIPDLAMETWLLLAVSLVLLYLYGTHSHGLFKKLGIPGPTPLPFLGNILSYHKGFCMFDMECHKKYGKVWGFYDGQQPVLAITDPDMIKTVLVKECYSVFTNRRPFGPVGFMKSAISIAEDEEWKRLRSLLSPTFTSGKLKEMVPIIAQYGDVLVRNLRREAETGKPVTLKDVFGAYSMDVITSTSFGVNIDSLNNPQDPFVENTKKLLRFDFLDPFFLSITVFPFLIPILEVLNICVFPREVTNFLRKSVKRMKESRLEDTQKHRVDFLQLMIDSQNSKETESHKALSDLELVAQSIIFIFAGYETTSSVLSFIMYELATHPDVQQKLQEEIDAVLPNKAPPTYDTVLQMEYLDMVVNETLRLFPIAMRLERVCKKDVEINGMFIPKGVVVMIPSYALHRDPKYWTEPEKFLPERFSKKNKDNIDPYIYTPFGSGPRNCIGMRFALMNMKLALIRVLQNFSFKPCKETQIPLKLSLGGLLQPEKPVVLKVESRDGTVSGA
In short: (§4)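 Inhibition tested against five major CYP isoforms; IC50 determined.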

Cytochrome P450 1A2 = biological target: T2, Cytochrome P450 1A2 (Homo sapiens, UniProt P05177); assay: Inhibition of CYP1A2; type: ADME; in short: as §4
T2 sequence (P05177 whole entry): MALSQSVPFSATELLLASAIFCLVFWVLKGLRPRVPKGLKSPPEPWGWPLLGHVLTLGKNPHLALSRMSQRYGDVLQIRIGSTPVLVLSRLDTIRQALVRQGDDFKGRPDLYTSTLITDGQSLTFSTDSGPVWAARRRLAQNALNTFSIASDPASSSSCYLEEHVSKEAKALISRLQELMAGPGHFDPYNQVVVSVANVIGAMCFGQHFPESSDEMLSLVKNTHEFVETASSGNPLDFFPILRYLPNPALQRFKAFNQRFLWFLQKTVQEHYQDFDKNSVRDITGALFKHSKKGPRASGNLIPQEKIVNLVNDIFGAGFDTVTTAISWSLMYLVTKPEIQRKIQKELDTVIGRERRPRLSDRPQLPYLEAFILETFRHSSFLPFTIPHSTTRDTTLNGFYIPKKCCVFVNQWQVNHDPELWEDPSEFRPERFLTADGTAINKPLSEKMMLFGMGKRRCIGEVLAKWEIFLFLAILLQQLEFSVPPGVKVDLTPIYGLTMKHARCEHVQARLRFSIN

Cytochrome P450 2C9 = Cytochrome P450 2C9 (Homo sapiens, UniProt P11712); assay: Inhibition of CYP2C9; type: ADME; in short: as §4
Cytochrome P450 2C9, sequence (P11712 whole entry): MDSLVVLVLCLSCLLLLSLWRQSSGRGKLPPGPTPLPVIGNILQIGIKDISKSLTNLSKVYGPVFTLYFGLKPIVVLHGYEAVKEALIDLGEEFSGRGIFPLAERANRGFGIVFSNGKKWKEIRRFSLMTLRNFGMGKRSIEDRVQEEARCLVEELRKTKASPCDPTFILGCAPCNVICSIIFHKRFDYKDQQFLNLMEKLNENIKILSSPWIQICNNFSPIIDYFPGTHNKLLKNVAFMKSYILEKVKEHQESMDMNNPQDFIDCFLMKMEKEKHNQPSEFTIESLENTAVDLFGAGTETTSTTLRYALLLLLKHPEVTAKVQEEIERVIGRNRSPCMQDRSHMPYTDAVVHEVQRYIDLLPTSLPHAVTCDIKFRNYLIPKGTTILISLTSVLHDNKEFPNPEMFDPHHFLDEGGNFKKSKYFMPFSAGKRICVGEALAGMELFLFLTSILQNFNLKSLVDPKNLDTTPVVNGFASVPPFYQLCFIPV

Cytochrome P450 2C19 = Cytochrome P450 2C19 (Homo sapiens, UniProt P33261); assay: Inhibition of CYP2C19; type: ADME; in short: as §4
Cytochrome P450 2D6 = Cytochrome P450 2D6 (Homo sapiens, UniProt P10635); assay: Inhibition of CYP2D6; type: ADME; in short: as §4
Cytochrome P450 2D6, sequence (P10635 whole entry): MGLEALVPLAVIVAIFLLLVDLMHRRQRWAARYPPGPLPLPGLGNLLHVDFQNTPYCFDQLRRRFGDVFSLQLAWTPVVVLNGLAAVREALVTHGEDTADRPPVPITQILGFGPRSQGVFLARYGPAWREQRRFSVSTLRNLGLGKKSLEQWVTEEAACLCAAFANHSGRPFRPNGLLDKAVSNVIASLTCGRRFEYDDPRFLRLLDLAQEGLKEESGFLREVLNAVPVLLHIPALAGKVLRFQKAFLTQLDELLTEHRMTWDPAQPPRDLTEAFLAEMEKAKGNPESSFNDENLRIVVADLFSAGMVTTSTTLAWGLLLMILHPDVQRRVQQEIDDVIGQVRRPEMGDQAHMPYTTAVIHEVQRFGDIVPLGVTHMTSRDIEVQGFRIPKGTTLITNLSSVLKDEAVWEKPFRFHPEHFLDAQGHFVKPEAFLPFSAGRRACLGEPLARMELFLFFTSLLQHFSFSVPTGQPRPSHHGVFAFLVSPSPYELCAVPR

Salmonella typhimurium = assay: Mutagenic activity in Salmonella Typhimurium by micro-Ames assay; type: toxicity, organism-based; conditions: salmonella enterica subsp. enterica serovar typhimurium
[40] = Cmax in Sprague-Dawley rat at 3 mg/kg, po by LC-MS/MS analysis; type: ADME, organism-based; parameters: dose 3 mg/kg, route oral; conditions: in vivo; in short: as §3
[41] = Oral bioavailability in mouse at 3 mg/kg by LC-MS/MS analysis; type: ADME, organism-based; conditions: in vivo
Canis lupus familiaris [42] = assay: Cardiotoxicity in dog assessed as increase in mean arterial blood pressure at 10 to 30 mg/kg, po; conditions: in vivo
Canis lupus familiaris [43] = assay: Cardiotoxicity in dog assessed as increase in mean arterial blood pressure at 10 to 30 mg/kg, po after 60 mins; conditions: in vivo, 1 h

## COCCCS(=O)(=O)c1ccc(-c2ccc(CCN3CCC[C@H]3C)cc2)cc1
Histamine H3 receptor [1]
  Ki: 0.0007 µM
hERG (KCNH2)
  inhibition at 3 µM: 14%
[2]
  IC50: 11 µM
Rattus norvegicus [3]
  minimal effective dose: 0.3 mg/kg
[4]
  Tmax: 0.5 h
[5]
  Cmax: 104 ng/mL
[6]
  half-life: 1.9 h
Rattus norvegicus [7]
  Vdss: 7.5 L/kg
[8]
  bioavailability: 27.3%
[9]
  Kp: 3.3
[10]
  fraction unbound: 0.26
[11]
  fraction unbound: 0.26
[12]
  concentration at 1 h: 17 ng/g
Rattus norvegicus [13]
  inhibition in vivo at 0.6 mg/kg: < 20%
[14]
  Tmax: 1 h
[15]
  Tmax: 2.3 h
[16]
  Tmax: 0.8 h
[17]
  Cmax: 80 ng/mL
[18]
  Cmax: 550 ng/mL
[19]
  Cmax: 600 ng/mL
[20]
  half-life: 1.5 h
[21]
  half-life: 1.9 h
[22]
  half-life: 6.9 h
[23]
  half-life: 5 h
[24]
  bioavailability: 67.5%
[25]
  bioavailability: 100%
[26]
  CL/F: 72.7 mL/min/kg
[27]
  CL/F: 74.3 mL/min/kg
[28]
  CL/F: 6.17 mL/min/kg
[29]
  CL/F: 13.7 mL/min/kg
Mus musculus [30]
  QH: 78%
Rattus norvegicus [31]
  QH: 106%
Rhesus monkey [32]
  QH: 14%
Canis familiaris [33]
  QH: 43%
Mus musculus [34]
  Vdss: 2.54 L/kg
Rattus norvegicus [35]
  Vdss: 7.54 L/kg
Rhesus monkey [36]
  Vdss: 2.16 L/kg
Canis familiaris [37]
  Vdss: 2.89 L/kg
Histamine H3 receptor [38]
  Ki: 0.0042 µM
Histamine H3 receptor [39]
  IC50: 0.0007 µM
Cytochrome P450 3A4
  IC50: > 40 µM
Cytochrome P450 1A2
  IC50: > 40 µM
Cytochrome P450 2C9
  IC50: > 40 µM
Cytochrome P450 2C19
  IC50: > 40 µM
Cytochrome P450 2D6
  IC50: > 40 µM
Salmonella typhimurium
  Activity: Non-toxic
[40]
  Cmax: 100 ng/mL
[41]
  bioavailability: 35.4%
Canis lupus familiaris [42]
  Activity: Toxic
Canis lupus familiaris [43]
  Activity: Non-toxic
